Data set [1] has as its system mouse opioid μ receptor expressed in CHO cell lines. The data set can be described thus: In vitro competitive radioligand binding assay, MOR. The note with it: ratio of Ki values. Put shortly:
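CHO membranes (30 μg) expressing mouse μ or κ, or human δ, opioid receptor were incubated with radioligand and varied test compound in TME (pH 7.4) for 1.5 h at 30 °C, then filtered. Nonspecific binding was defined with 5 μM naltrexone, U50,488 or SNC80.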

Data set [2] addresses human δ opioid receptor expressed in CHO cell lines (Homo sapiens, UniProt P41143). Description: In vitro competitive radioligand binding assay, DOR. Conditions: ratio of Ki values.
Data set [3] concerns the target DOR (DOR-CHO membrane protein) (Homo sapiens, UniProt P41143). Description: DOR [35S]-GTPγS functional assay. The data set is classed as biochemical. Background: GTPγS is a poorly hydrolysed GTP analogue; its binding reports G protein activation.
A further data set has as its system male Swiss Webster mice. The data set can be described thus: Carmine red dye assay. It counts as in vivo, mouse. The note with it: test compound 10 mg/kg oral gavage, morphine 5 mg/kg. Put shortly:
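Male Swiss Webster mice (5–8 wk, 25–35 g), 5–6 per group, housed singly. Test compound 10 mg/kg or vehicle given p.o. 5 min before morphine 5 mg/kg injection. Twenty min after morphine, 0.2 mL 6% carmine red in 0.5% CMC/ddH₂O given p.o. Time to first red pellet recorded, 6 h cut-off. One-way ANOVA with corrected Dunnett test.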

For data set [4] the following is noted: male rats, after oral administration; cited from earlier work.
In another data set the test system is patients. The note with it: long-term study; cited from earlier work.
The subject of a further data set is gastrointestinal transit. The note with it: MNTX intraperitoneally, morphine 5 mg/kg s.c.; cited from earlier work.
The subject of another data set is CYP3A4. The note with it: cited from earlier work.

Sequence of human δ opioid receptor expressed in CHO cell lines (P41143 whole entry): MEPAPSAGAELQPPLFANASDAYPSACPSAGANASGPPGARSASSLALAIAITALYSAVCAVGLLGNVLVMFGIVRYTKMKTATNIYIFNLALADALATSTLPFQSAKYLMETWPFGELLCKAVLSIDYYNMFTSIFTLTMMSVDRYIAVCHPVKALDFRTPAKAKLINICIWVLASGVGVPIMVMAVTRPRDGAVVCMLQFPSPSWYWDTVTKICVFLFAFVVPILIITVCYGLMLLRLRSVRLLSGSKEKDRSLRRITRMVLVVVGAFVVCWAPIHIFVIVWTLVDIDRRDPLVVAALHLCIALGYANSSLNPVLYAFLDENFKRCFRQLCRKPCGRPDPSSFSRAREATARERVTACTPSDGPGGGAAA
Sequence of DOR (DOR-CHO membrane protein) (P41143 whole entry): as above

With `O=C(Cc1cc[nH]n1)N[C@H]1CC[C@@]2(O)[C@H]3Cc4ccc(O)c5c4[C@@]2(CCN3CC2CC2)[C@H]1O5` [Compound 2, 17-Cyclopropylmethyl-3,14β-dihydroxy-4,5α-epoxy-6α-(3′-pyrazolylacetamido)morphinan], the “selectivity for the MOR over both the KOR and DOR” value in data set [1] is “at least a hundred-fold”.

Take `O=C(Cc1cn[nH]c1)N[C@H]1CC[C@@]2(O)[C@H]3Cc4ccc(O)c5c4[C@@]2(CCN3CC2CC2)[C@H]1O5` [Compound 5, 17-Cyclopropylmethyl-3,14β-dihydroxy-4,5α-epoxy-6α-(4′-pyrazolylacetamido)morphinan]: the “selectivity for the MOR over both the KOR and DOR” value in data set [1] is “at least a hundred-fold”.

On to `O=C(Cc1cc[nH]n1)N[C@@H]1CC[C@@]2(O)[C@H]3Cc4ccc(O)c5c4[C@@]2(CCN3CC2CC2)[C@H]1O5` [Compound 14, 17-Cyclopropylmethyl-3,14β-d/hydroxy-4,5α-epoxy-6β-(3′-pyrazolylacetamldo)morphinan], for which the δ/μ selectivity entry in data set [2] was “hundreds-fold”. Same read-out and setting: in the case of `O=C(CCc1cc[nH]n1)N[C@@H]1CC[C@@]2(O)[C@H]3Cc4ccc(O)c5c4[C@@]2(CCN3CC2CC2)[C@H]1O5` [Compound 15] it was “hundreds-fold”. Take `O=C(N[C@@H]1CC[C@@]2(O)[C@H]3Cc4ccc(O)c5c4[C@@]2(CCN3CC2CC2)[C@H]1O5)c1cnc[nH]1` [Compound 19, 17-Cyclopropylmethyl-3,14β-dlhydroxy-4,5α-epoxy-6β-(5′-imldazolylcarboxamldo)morphinan]: in data set [3], a half-maximal response (EC50) required 19.1 ± 5.91 nM. Regarding `O=C(N[C@@H]1CC[C@@]2(O)[C@H]3Cc4ccc(O)c5c4[C@@]2(CCN3CC2CC2)[C@H]1O5)c1ncc[nH]1` [Compound 22, 17-Cyclopropylmethyl-3,14β-dihydroxy-4,5α-epoxy-6β-(2′-imidazolylcarboxamido)morphinan], the δ/μ selectivity entry in data set [2] was “hundreds-fold”. Same read-out and setting: in the case of `O=C(Cc1ncc[nH]1)N[C@@H]1CC[C@@]2(O)[C@H]3Cc4ccc(O)c5c4[C@@]2(CCN3CC2CC2)[C@H]1O5` [Compound 23, 17-Cyclopropylmethyl-3,14β-dihydroxy-4,5α-epoxy-6β-(2′-imidazolylacetamido)morphinan] it was “hundreds-fold”. On to `C[N@+]1(CC2CC2)CC[C@]23c4c5ccc(O)c4O[C@H]2C(=O)CC[C@@]3(O)[C@H]1C5` [MNTX, methylnaltrexone], for which the “reversal of the inhibitory effects of morphine on GI motility” value in the data set on male Swiss Webster mice is on record as “no blockage was observed”. The oral bioavailability in data set [4] is on record as under 1%. Further, the “cardiac-related adverse event, share of patients” value in the data set on patients is “less than 1%”. For the same molecule, the “block of the antitransit effects of morphine” value in the data set on gastrointestinal transit is listed as “effective”. As for `CC(C)(NC(=O)C1=C(O)[C@@H]2Oc3c(O)ccc4c3[C@@]23CCN(CC2CC2)[C@H](C4)[C@]3(O)C1)c1nc(-c2ccccc2)no1` [naldemedine], in the data set with CYP3A4, the “substrate of CYP3A4” value is given as “substrates”. Turning to `C=CCN1CC[C@]23c4c5ccc(O)c4O[C@H]2[C@@H](OCCOCCOCCOCCOCCOCCOCCOC)CC[C@@]3(O)[C@H]1C5` [naloxegol], the “substrate of CYP3A4” value in the data set with CYP3A4 is “substrates”.

The term EC50 denotes the concentration at which the effect is half-maximal. Read a low EC50 as a more potent agent.

The record behind these values is publication PMC10546485 (Journal of medicinal chemistry, 2022).
